Experimental findings from ChEMBL document CHEMBL5149984, “Discovery of HN37 as a Potent and Chemically Stable Antiepileptic Drug Candidate” (J Med Chem, 2021) are described below.

Data set [1] deals with T1, Potassium voltage-gated channel subfamily KQT member 2/member 3 (Rattus norvegicus) (UniProt O88943+O88944). As to the kind of experiment: Agonist activity at rat KCNQ2/3 channel expressed in CHO cells assessed as amplitude change of outward current at 10 uM by patch clamp method. In kind it is cell-based. The note with it: filed as agonist. In short, it runs like this:
(§1)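 Whole-cell patch clamp at room temperature on CHO cells (DMEM/F12, 10% FBS) transiently co-transfected with EGFP and hKCNQ1, rKCNQ2, rKCNQ3 A278T, hKCNQ4 or hKCNQ5; KCNQ2/3 at 1:1 cDNA ratio. Pipette solution 145 mM KCl, 5 mM MgATP, pH 7.3; bath 140 mM NaCl, 5 mM KCl, pH 7.4, under perfusion. V1/2 from Boltzmann fits; I/I0 is current amplitude with versus without compound; n = 4−6.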
(The patch-clamp technique gives a direct electrical read-out from membranes.)

A short description of data set [2]: Cmax in Sprague-Dawley rat at 6 mg/kg, po measured upto 24 hrs by LC-MS/MS method. Format: ADME, organism-based. Details: time < 24 hrs, dose 6 mg/kg, route po. Particulars: in vivo. In short, it runs like this:
(§2)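 Male SD rats (180−220 g) given single oral doses of 2, 6 and 20 mg/kg; handled as in the mouse PK study (fasted 12 h before and 2 h after dosing, 5% DMSO/5% Tween 80/90% saline formulation). In a separate 6 mg/kg p.o. set, blood and brain were sampled together. Plasma and brain levels by LC−MS/MS.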

Data set [3] can be described thus: Cmax in Sprague-Dawley rat blood at 6 mg/kg, po measured upto 24 hrs by LC-MS/MS method. Format: ADME, organism-based. Further details: time < 24 hrs, dose 6 mg/kg, route po. The procedure, abridged:
as §2

The nature of data set [4]: Half life in Sprague-Dawley rat at 2 mg/kg, po measured upto 24 hrs by LC-MS/MS method. In kind it is ADME, organism-based. The note with it: in vivo. In short, it runs like this: as §2
A short description of data set [5]: Metabolic stability in monkey liver microsomes assessed as intrinsic clearance. In kind it is ADME, Macaca mulatta, Microsome. The note with it: rhesus monkey, read-out: CLH.
A further data set concerns the target Cytochrome P450 2D6 (Homo sapiens, UniProt P10635). As to the kind of experiment: Time dependent inhibition of human liver microsome CYP2D6 preincubated for 0.5 hrs in presence or absence of NADPH followed by substrate addition by LC-MS/MS method. Format: ADME, microsomes. In short, it runs like this:
(§3)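 Human liver microsomes preincubated 0.5 h with 0.10–50 μM test compound, with or without NADPH, then CYP-specific probe substrate added and incubation continued. Metabolite measured by LC-MS/MS; % activity remaining relative to no-compound control; IC50 fitted by Probit model. For CYP3A4, midazolam 1′-hydroxylation and testosterone 6β-hydroxylation were read separately.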
Background: Liver microsomes are vesicles of endoplasmic reticulum, rich in cytochrome P450 enzymes.

For the next data set, the target named is Cytochrome P450 1A2 (Homo sapiens, UniProt P05177). The data set is described as follows: Time dependent inhibition of human liver microsome CYP1A2 preincubated for 0.5 hrs in absence of NADPH followed by substrate addition by LC-MS/MS method. Format: ADME, microsomes. The procedure, abridged: as §3
Cytochrome P450 1A2, sequence (P05177 whole entry): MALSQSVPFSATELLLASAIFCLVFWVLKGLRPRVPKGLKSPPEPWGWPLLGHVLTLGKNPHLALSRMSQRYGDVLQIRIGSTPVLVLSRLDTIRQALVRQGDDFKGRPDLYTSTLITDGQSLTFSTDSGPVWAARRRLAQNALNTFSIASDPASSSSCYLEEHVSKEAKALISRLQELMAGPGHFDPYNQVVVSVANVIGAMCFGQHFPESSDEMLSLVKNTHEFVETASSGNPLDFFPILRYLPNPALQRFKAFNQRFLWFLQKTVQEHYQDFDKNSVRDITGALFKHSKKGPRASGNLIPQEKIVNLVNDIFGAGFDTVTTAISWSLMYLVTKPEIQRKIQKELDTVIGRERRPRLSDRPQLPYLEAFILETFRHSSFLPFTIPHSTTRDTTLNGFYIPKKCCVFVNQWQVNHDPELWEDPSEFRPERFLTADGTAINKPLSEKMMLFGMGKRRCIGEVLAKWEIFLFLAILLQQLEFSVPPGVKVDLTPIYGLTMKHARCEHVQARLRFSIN
Data set [6] has as its target T2, Potassium voltage-gated channel subfamily KQT member 1 (Homo sapiens, UniProt P51787).
T2 sequence (P51787 whole entry): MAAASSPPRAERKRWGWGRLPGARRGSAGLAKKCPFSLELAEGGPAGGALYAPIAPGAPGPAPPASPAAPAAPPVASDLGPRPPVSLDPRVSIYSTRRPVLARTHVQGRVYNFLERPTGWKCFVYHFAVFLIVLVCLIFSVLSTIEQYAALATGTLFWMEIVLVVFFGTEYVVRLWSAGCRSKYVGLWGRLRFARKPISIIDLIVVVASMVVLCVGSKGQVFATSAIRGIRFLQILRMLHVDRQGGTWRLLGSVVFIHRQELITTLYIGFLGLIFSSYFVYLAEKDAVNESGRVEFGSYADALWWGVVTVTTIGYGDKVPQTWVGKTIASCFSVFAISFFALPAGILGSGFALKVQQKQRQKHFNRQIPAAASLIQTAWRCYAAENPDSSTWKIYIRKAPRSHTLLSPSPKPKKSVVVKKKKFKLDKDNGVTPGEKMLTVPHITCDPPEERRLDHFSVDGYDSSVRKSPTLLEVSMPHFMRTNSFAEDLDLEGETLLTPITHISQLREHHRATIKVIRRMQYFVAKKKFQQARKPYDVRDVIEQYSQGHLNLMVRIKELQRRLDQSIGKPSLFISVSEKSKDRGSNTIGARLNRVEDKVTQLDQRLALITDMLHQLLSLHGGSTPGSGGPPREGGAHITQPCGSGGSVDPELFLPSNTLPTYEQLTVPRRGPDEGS
The data set is described as follows: Agonist activity at human KCNQ1 channel expressed in CHO cells assessed as amplitude change of outward current at 0.1 uM by patch clamp method. In kind it is cell-based. In short, it runs like this: as §1

Data set [7] concerns the target Potassium voltage-gated channel subfamily KQT member 2 (Rattus norvegicus) (UniProt O88943). As to the kind of experiment: Agonist activity at rat KCNQ2 channel expressed in CHO cells assessed as shift of half voltage of maximal activation at 0.1 uM by patch clamp method. Format: cell-based. Particulars: filed as agonist. In short, it runs like this: as §1
The target in data set [8] is T1, Potassium voltage-gated channel subfamily KQT member 2/member 3 (Rattus norvegicus). The data set is described as follows: Agonist activity at rat KCNQ2/3 channel expressed in CHO cells assessed as amplitude change of outward current at 0.1 uM by patch clamp method. In kind it is cell-based. Particulars: filed as agonist. In short, it runs like this:
as §1

For a further data set, the system named is Mus musculus. The data set is described as follows: Anticonvulsant activity in MES induced Kunming mouse model of seizure at 5 mg/kg, po after 1 hr. In kind it is functional. In short, it runs like this:
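MES test in male KM mice. Compounds freshly suspended in 0.5% CMC-Na and given by gavage at 20 mL/kg; 160 V stimulus through ear clips. Protection scored as absence of hindlimb tonic extension; time course at 0.25, 0.5, 1 and 2 h, otherwise tested at 1 h. ED50 from dose−response by nonlinear regression; Fisher's exact test versus vehicle.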

The nature of data set [9]: Drug concentration in Kunming mouse plasma at 5 mg/kg. Format: ADME, organism-based. Particulars: in vivo. In short, it runs like this: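 Male KM mice (18−24 g) fasted 12 h before and 2 h after dosing, given 5 mg/kg orally in 5% DMSO/5% Tween 80/90% normal saline (n = 3 per time point). Aortic blood taken at 0.25–24 h and whole brain collected. Acetonitrile extraction with internal standard, then LC−MS/MS. Bioavailability calculated against the 2 mg/kg i.v. arm.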

The next data set has as its system Brain. The data set is described as follows: Anticonvulsant activity in MES induced Kunming mouse model of seizure assessed as EC50 in brain. In kind it is functional, tissue-based.
Data set [10] in a line: Ratio of drug concentration in brain to plasma of MES induced Kunming mouse model of seizure.
The species named for data set [11] is Rattus norvegicus. As to the kind of experiment: Potency index, ratio of retigabine ED50 to test compound ED50 for anticonvulsant activity in MES induced rat model of seizure after 1 hr. In kind it is functional.
The nature of data set [12]: Neurotoxicity in Kunming mouse assessed as motor impairment rate at 90 mg/kg, po after 1 hr by rotarod test. In kind it is toxicity, organism-based. The note with it: in vivo. The procedure, abridged:
(§4)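 Male KM mice dosed intragastrically with compound freshly suspended in 0.5% CMC-Na. Rotarod performance scored 1 h after dosing as the fraction of animals showing motor impairment. Fisher's exact test versus vehicle; TD50 from nonlinear dose−response fit.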

Data set [13] can be described thus: Neurotoxicity in Kunming mouse assessed as motor impairment rate at 150 mg/kg, po after 1 hr by rotarod test. Format: toxicity, organism-based. Particulars: in vivo. In short, it runs like this:
as §4
In general terms: The rotarod test checks motor coordination on a turning rod.

Data set [14] can be described thus: Ratio of TD50 for Kunming mouse to ED50 for anticonvulsant activity in Kunming mouse. In kind it is toxicity. The note with it: read-out: Ratio TD50/ED50. The procedure, abridged: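 KM mice given compound orally as a fresh 0.5% CMC-Na suspension (20 mL/kg), tested 1 h later. ED50 from the MES test (protection from hindlimb tonic extension; ear-clip stimulus 160 V). TD50 from the rotarod test as motor impairment. Both from dose–response nonlinear regression with 95% CI.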

Data set [15] is filed under the species Rattus norvegicus. As to the kind of experiment: Potency index, ratio of Topiramate ED50 to test compound ED50 for anticonvulsant activity in MES induced rat model of seizure after 1 hr. Format: functional.

Cytochrome P450 2D6, sequence (P10635 whole entry): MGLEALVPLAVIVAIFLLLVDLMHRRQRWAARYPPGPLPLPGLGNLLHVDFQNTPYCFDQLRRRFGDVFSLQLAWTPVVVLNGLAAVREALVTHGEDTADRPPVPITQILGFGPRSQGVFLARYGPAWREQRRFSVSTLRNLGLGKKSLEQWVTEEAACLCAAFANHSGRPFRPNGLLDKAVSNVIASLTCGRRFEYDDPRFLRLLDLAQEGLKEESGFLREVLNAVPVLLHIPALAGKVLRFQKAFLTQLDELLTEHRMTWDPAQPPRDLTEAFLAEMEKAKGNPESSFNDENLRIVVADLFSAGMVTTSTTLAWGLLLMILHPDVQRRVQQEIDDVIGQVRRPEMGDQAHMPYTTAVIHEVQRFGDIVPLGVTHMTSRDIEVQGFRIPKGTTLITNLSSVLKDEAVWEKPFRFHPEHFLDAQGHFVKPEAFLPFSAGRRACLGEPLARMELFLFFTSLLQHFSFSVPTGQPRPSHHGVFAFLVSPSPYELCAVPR
Potassium voltage-gated channel subfamily KQT member 2 (Rattus norvegicus), sequence (O88943 whole entry): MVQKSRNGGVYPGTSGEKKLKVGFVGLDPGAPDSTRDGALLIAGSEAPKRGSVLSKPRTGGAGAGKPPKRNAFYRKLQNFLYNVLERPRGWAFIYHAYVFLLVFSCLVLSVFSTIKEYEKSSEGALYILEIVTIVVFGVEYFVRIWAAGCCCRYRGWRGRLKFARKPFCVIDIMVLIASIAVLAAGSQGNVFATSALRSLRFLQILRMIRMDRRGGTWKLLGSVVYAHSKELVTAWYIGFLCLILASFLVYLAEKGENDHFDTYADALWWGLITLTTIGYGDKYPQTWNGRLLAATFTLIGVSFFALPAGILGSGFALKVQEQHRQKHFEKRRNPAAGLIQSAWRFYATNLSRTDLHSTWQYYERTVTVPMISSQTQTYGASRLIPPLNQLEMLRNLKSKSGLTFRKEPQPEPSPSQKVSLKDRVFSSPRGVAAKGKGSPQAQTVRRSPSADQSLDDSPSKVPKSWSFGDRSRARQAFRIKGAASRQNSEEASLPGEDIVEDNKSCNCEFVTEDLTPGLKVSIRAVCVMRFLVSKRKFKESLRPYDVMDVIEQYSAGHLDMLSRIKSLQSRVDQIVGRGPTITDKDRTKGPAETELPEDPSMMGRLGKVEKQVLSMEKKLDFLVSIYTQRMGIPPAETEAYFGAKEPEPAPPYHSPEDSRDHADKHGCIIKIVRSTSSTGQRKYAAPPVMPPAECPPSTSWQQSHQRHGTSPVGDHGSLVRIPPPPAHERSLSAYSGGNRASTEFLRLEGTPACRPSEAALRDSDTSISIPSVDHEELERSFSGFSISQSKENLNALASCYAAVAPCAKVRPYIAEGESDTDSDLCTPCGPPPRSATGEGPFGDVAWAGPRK

For the compound `CCOC(=O)Nc1ccc(NCc2ccc(F)cc2)cc1N` [EZOGABINE], in data set [1], the Activity came out at 1.97.
What is called Cmax is the highest concentration seen after dosing. The term half-life denotes how long it takes for the measured level to halve. A word on the IC50: it is the concentration that inhibits the measured activity by half. The term EC50 denotes the concentration at which the effect is half-maximal. One may read the Kp as tissue or fluid exposure divided by exposure in the circulation. Take `C#CCN(Cc1ccc(F)cc1)c1cc(C)c(NC(=O)OC)c(C)c1`: the results for the Cmax in data set [2] and in data set [3] were 264 ng/mL and 162 ng/mL, respectively. Also, the half-life in data set [4] was 1.72 h. The CLint scaled in data set [5] stood at 112 mL/min/kg. Further, the results for the IC50 at Cytochrome P450 2D6 and at Cytochrome P450 1A2 were > 50 µM and 142 µM, respectively. Besides, the Activity in data set [6] is 0.99; in data set [7], -35.6 mV; in data set [8] it was 2.77; with Mus musculus it was 100%; in data set [12], 62.5%; in data set [13], 87.5%. The compound further displayed a concentration in data set [9] of 110 nM. The EC50 in the data set on Brain is 0.07 µM. Further, in [10], the Kp stood at 1.4. Further, the “Ratio ED50” value in the data set listed under Rattus norvegicus [11] is on record as 2; in the data set listed under Rattus norvegicus [15], 18.7. In addition, the selectivity ratio in data set [14] stood at 43.2.
